For orientation: IC50 means the concentration that inhibits the measured activity by half. Low values mean greater potency in that assay, high ones weaker potency in that assay.

Assay [1] deals with T1, DNA polymerase alpha catalytic subunit (Homo sapiens, UniProt P09884).
T1 sequence (P09884 whole entry): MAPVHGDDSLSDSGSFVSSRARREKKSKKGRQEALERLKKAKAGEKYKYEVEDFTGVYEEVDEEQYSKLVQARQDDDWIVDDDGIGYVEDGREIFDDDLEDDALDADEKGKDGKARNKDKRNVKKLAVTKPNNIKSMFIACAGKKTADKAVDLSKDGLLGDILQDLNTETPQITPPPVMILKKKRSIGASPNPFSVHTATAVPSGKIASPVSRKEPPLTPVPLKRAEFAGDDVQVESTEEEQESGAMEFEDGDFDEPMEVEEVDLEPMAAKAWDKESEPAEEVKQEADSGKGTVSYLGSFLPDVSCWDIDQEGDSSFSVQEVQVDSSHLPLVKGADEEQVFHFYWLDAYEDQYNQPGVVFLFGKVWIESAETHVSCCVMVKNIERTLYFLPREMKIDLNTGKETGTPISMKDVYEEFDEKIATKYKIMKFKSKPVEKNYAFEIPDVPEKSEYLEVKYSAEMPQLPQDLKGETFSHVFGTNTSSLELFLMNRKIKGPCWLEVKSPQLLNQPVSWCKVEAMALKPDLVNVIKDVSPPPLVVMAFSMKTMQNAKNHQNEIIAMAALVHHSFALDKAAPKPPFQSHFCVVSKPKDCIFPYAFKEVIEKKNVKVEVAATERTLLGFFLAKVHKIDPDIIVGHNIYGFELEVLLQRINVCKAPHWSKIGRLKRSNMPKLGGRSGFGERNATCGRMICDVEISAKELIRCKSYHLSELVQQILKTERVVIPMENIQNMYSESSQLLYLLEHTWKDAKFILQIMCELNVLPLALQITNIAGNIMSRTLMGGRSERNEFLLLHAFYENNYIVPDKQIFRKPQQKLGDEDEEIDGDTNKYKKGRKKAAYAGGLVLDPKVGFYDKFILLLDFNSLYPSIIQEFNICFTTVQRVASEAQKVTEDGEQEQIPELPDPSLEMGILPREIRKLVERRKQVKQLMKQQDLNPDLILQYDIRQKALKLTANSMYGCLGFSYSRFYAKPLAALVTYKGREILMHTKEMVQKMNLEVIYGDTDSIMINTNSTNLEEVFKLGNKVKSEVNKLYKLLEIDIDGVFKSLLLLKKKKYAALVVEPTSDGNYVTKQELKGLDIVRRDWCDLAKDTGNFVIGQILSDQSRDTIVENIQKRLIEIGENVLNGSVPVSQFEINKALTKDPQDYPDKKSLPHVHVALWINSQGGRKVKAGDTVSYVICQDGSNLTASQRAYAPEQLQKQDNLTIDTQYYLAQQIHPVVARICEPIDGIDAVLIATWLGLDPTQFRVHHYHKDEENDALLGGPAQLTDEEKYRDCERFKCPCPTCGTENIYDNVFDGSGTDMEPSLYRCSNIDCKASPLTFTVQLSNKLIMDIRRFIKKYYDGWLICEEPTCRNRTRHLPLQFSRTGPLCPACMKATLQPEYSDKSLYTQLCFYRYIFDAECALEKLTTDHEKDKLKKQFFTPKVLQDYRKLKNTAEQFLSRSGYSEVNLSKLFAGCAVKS
The experiment in a line: Inhibition of human DNA polymerase alpha. A digest of the protocol: (§1)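 Each enzyme–compound pair was tested in duplicate over 0.8 to 100 μM, with 100 μM as the highest dose. Each run included a no-inhibitor control, a solvent dilution (0.016 to 2% DMSO) and the relevant reference inhibitor. Percent inhibition at 100 μM was recorded for polymerase γ.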

A further assay concerns the target DNA polymerase beta (Homo sapiens, UniProt P06746). The experiment in a line: Inhibition of human DNA polymerase beta. Summed up:
as §1

The target of assay [2] is T2, DNA polymerase subunit gamma-1 (Homo sapiens, UniProt P54098).
T2 sequence (P54098 whole entry): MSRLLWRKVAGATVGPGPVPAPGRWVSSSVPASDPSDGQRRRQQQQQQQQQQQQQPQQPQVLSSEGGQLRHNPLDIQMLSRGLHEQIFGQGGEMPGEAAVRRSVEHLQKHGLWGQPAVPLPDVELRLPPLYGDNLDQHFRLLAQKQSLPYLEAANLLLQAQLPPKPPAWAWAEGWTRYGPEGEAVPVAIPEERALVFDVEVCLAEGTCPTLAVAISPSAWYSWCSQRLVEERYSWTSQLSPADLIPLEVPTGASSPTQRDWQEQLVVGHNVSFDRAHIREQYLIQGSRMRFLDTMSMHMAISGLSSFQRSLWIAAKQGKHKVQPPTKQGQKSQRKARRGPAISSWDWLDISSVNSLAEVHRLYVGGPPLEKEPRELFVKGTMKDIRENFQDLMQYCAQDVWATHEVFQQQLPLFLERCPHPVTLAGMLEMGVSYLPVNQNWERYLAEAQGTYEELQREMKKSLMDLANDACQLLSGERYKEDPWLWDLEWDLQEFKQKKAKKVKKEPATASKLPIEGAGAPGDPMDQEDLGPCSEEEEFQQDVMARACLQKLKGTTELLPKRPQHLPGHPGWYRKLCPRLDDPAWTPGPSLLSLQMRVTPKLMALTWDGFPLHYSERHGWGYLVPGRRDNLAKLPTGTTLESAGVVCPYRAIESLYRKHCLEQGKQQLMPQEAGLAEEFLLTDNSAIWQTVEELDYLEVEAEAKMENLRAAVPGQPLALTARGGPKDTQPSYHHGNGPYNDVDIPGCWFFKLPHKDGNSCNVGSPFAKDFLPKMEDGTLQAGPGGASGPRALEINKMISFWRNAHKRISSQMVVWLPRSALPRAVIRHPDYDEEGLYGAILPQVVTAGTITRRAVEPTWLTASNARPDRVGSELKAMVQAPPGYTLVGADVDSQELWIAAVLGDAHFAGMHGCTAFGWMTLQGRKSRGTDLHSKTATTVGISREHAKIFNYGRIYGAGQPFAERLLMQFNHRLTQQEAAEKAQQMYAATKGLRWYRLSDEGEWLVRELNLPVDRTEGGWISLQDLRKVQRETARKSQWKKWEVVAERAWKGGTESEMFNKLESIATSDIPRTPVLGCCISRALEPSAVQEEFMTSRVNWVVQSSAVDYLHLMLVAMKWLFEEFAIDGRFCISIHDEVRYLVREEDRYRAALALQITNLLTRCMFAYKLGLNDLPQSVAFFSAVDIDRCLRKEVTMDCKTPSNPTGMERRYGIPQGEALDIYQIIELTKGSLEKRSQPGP
The experiment in a line: Inhibition of human DNA polymerase gamma. Summed up: as §1

The target in assay [3] is T3, Translocator protein (Homo sapiens, UniProt P30536). The experiment in a line: (§2) Inhibition of peripheral benzodiazepine BZD receptor by radioligand binding assay. A digest of the protocol: (§3)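 Radioligand binding assays for the GABA-A central BZD receptor and the peripheral BZD receptor were run as a single experiment in duplicate.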
Assay [4] concerns the target T3, Translocator protein. The assay is described as §2. Summed up:
as §3
The source holds these as a separate data set.

T3 sequence (P30536 whole entry): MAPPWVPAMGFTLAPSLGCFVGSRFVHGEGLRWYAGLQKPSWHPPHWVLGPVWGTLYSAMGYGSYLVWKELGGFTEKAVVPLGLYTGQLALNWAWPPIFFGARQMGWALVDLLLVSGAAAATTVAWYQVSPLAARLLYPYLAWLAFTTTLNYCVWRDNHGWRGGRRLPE

For the compound `CC(=O)N1c2ccccc2N=C2CC(C)(C)CC(=O)C2C1c1ccc(Cl)cc1Cl` (stereo not drawn) [10-acetyl-11-(2,4-dichlorophenyl)-3,3-dimethyl-2,3,4,5,10,11-hexahydro-1H-dibenzo[b,e][1,4]diazepin-1-one], the IC50 (in assay [1]; on DNA polymerase beta; in assay [2]) was > 100 µM each time.
`COc1ccc(C2C3C(=O)CC(C)(C)CC3=Nc3ccccc3N2C(C)=O)cc1OCc1ccccc1` (stereo not drawn) [10-acetyl-11-(3-(benzyloxy)-4-methoxyphenyl)-3,3-dimethyl-2,3,4,5,10,11-hexahydro-1H-dibenzo[b,e][1,4]diazepin-1-one]: the IC50 (in assay [1]; against DNA polymerase beta; in assay [2]) was > 100 µM throughout.
`CC(=O)N1c2cccc(O)c2N=C2CC(C)(C)CC(=O)C2C1c1ccc(OCc2ccccc2)cc1Cl` (stereo not drawn) [10-acetyl-11-(4-(benzyloxy)-2-chlorophenyl)-6-hydroxy-3,3-dimethyl-2,3,4,5,10,11-hexahydro-1H-dibenzo[b,e][1,4]diazepin-1-one]: the IC50 on Translocator protein [3] and at Translocator protein [4] was > 30 µM each time.

The values above are taken from BindingDB's records for doi:10.1128/AAC.00669-08 (Tibotec, 2008).
